Test results from article PMC3049920 (Journal of immunology (Baltimore, Md. : 1950), 2010).

Assays:
[1] = tested on: IFNγ+ cells in mouse splenocytes; assay: Induction of IFNγ+ cells in mouse splenocytes in vitro; assay type: cell-based; details: optimal dose 20 µg/ml
Procedure, shortened: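 Splenocytes came from female 129 mice, 3–5 weeks old. They were cultured 16 h in RPMI 1640/10% FCS with or without test agent in plates coated with anti-mouse IFNγ antibody. IFNγ+ cells were detected in situ by ELISPOT and counted with an automated reader. Values are mean ± SD of duplicates.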

[2] = tested on: IFNγ+ cells in human peripheral blood; assay: Induction of IFNγ+ cells in human peripheral blood in vitro; assay type: cell-based; details: 20 µg/ml
Procedure, shortened: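 Whole heparinized blood (0.1 ml) from healthy volunteers was incubated with test agent at 37°C for 4 h. RBCs were lysed with hypotonic buffer (10 mM Tris pH 7.4, 10 mM NaCl), and the WBC pellet was washed and resuspended in RPMI 1640/10% FCS. IFNγ+ cells were quantified by human IFNγ ELISPOT (16 h culture). Values are mean ± SD of duplicates.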

B16 melanoma tumors = B16 melanoma tumors in C57BL/6 mice; assay type: in vivo, mouse; details: 12 mg, daily, 5 d/wk, s.c.
[3] = tested on: cellular phospho-tyrosine proteins in Jurkat cells; assay: Profile of cellular phospho-tyrosine proteins in Jurkat cells; assay type: cell-based, human; details: 10 min

| Compound | maximal increase of IFNγ+ cells [1] | induction of IFNγ+ cells [2] | response of B16 tumors (B16 melanoma tumors) | effect on profile of cellular phospho-tyrosine proteins [3] |
| --- | --- | --- | --- | --- |
| O.O.O.O.O.O.O.O.O.O=C([O-])[C@@H]1[O][Sb](=[O])([O][Sb]2(=[O])[O][C@H]([C@H](O)CO)[C@H](O)[C@H](C(=O)[O-])[O]2)[O][C@H]([C@H](O)CO)[C@@H]1O.[Na+].[Na+].[Na+] (stereo partly shown) [SSG, sodium stibogluconate] | ~ 3 fold | ~ 2 fold | not responsive | – |
| pervanadate [pervanadate (PV)] | – | – | – | marked increases of multiple phosphotyrosine proteins |
